# Measured values from ChEMBL document CHEMBL3763110, “A potent and selective inhibitor targeting human and murine 12/15-LOX” (Bioorg Med Chem, 2016).
# Biological target: T1, Polyunsaturated fatty acid 5-lipoxygenase (Homo sapiens, UniProt P09917)
# T1 sequence (P09917 whole entry): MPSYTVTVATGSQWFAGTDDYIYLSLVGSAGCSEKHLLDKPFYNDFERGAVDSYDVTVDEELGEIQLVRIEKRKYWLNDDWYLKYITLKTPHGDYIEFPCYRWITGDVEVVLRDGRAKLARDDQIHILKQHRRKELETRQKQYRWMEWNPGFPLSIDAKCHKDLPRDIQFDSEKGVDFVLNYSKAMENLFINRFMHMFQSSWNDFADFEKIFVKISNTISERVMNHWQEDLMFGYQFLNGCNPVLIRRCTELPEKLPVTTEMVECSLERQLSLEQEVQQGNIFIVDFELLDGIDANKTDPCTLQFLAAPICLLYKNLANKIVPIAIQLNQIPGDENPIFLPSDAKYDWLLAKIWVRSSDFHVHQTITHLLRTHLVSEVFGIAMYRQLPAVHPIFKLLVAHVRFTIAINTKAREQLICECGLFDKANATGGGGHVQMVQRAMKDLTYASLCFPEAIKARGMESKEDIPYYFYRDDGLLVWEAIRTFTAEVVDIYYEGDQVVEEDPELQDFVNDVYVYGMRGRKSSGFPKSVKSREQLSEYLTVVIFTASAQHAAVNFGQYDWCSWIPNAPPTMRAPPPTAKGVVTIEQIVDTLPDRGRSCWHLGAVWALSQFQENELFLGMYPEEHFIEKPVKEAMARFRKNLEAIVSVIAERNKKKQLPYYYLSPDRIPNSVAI
# Experiment: Inhibition of human 5-LOX using arachidonic acid as substrate by UV-visible spectrophotometric analysis
# Conditions: not given
row,Structure (SMILES),IC50 [µM]
1,Cc1ccc(O)c(-c2cc(-c3ccccc3C)[nH]n2)c1,> 100

# Biological target: T2, Polyunsaturated fatty acid lipoxygenase ALOX12 (Homo sapiens, UniProt P18054)
# T2 sequence (P18054 whole entry): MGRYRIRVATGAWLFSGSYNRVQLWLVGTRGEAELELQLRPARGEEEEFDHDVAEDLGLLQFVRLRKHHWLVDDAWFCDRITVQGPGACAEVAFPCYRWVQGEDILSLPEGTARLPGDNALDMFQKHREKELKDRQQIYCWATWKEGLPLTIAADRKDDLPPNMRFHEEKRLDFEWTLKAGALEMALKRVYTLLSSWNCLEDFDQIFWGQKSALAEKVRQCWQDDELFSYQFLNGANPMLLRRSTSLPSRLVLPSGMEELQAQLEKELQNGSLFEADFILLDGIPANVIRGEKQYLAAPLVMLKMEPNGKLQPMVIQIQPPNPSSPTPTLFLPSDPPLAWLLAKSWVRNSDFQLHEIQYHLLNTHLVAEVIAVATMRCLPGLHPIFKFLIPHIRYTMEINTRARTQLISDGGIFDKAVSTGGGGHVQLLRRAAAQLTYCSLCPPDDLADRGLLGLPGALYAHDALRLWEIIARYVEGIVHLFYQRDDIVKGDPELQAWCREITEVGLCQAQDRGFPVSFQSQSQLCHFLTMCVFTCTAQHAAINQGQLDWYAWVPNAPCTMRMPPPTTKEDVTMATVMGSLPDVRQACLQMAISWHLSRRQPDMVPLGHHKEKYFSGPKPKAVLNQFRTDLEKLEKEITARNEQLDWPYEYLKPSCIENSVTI
# Experiment: Inhibition of N-terminal His6-tagged human 12-LOX using arachidonic acid as substrate by UV-visible spectrophotometric analysis
# Conditions: not given
row,Structure (SMILES),IC50 [µM]
1,Cc1ccc(O)c(-c2cc(-c3ccccc3C)[nH]n2)c1,> 50

# Biological target: T3, Polyunsaturated fatty acid lipoxygenase ALOX15 (Homo sapiens) (UniProt P16050)
# T3 sequence (whole entry): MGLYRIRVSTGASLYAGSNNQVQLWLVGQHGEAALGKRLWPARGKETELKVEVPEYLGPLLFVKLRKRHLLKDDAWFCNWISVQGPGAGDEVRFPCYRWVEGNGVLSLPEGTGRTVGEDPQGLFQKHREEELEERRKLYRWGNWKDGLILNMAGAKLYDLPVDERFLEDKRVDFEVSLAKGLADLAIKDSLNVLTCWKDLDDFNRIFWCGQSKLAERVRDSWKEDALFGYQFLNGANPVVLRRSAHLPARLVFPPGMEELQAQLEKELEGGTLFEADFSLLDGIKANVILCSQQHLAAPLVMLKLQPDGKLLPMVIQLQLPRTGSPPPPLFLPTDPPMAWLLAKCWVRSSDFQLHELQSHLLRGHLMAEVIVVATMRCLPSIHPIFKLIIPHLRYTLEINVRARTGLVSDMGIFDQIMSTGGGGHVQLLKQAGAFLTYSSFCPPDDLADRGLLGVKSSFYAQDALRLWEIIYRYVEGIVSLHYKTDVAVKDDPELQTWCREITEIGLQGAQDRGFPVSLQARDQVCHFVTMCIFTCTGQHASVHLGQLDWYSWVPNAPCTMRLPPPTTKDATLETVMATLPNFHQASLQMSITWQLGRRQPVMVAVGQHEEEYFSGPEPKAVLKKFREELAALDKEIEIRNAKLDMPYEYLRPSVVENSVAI
# Conditions: not given
row,Structure (SMILES),Kic [µM]
1,Cc1ccc(O)c(-c2cc(-c3ccccc3C)[nH]n2)c1,1

# Biological target: T4, Polyunsaturated fatty acid lipoxygenase ALOX15B (Homo sapiens, UniProt O15296)
# T4 sequence (O15296 whole entry): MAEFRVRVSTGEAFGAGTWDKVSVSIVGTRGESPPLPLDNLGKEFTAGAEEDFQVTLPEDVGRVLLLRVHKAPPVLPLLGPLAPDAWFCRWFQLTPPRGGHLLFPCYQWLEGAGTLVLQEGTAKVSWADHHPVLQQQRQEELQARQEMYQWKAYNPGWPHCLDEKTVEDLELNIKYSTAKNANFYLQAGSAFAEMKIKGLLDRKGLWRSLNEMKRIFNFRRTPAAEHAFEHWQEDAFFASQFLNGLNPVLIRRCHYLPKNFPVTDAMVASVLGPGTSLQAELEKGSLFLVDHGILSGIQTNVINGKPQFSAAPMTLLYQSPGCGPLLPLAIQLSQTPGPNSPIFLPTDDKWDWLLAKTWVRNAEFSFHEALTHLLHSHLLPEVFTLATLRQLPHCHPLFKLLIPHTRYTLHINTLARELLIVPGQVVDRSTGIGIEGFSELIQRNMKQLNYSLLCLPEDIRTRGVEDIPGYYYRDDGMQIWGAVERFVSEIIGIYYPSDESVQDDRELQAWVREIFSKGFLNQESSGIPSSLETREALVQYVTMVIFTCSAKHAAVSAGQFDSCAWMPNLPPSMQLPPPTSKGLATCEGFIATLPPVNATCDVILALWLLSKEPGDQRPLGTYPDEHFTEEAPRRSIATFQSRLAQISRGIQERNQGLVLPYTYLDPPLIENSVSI
# Experiment: Inhibition of N-terminal His6-tagged human 15-LOX-2 using arachidonic acid as substrate by UV-visible spectrophotometric analysis
# Conditions: not given
row,Structure (SMILES),IC50 [µM]
1,Cc1ccc(O)c(-c2cc(-c3ccccc3C)[nH]n2)c1,> 50

# Biological target: T5, Polyunsaturated fatty acid lipoxygenase ALOX15 (Mus musculus) (UniProt P39654)
# T5 sequence (whole entry): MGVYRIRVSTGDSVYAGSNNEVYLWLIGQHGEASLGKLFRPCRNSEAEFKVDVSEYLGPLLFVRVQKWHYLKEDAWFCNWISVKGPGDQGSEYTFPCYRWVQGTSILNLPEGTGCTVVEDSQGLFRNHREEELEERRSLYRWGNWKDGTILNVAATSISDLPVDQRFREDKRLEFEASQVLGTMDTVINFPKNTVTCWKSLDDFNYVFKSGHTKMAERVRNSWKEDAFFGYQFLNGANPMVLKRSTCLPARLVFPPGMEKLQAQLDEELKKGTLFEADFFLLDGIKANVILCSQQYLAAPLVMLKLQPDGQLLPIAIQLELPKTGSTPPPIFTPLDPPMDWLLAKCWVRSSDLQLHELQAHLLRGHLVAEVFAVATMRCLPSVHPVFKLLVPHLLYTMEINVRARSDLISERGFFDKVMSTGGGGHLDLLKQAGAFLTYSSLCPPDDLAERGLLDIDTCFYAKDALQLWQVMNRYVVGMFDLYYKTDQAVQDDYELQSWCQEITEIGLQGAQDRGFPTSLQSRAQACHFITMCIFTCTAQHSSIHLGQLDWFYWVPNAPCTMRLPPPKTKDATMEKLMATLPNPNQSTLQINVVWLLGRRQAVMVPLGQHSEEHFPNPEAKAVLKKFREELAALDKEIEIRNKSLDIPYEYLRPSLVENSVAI
# Experiment: Inhibition of glutamate-induced 12/15-LOX-dependent cell death in mouse HT22 cells assessed as increase in cell survival at 5 uM by LDH release assay
# Format: cell-based
# Conditions: HT-22
# Method in brief: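 Mouse HT-22 neuronal cells grown in DMEM with 10% FBS and penicillin/streptomycin. Seeded at 1 × 10^4 cells/well and treated 18h later at ~50–70% confluence. Medium was replaced and 5 mM glutamate added with compound at 5, 10 or 20 μM, or DMSO control (max 0.1% final). LDH measured separately in cell extracts and media; % LDH released to medium calculated after background subtraction.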
row,Structure (SMILES),Survival [%]
1,Cc1ccc(O)c(-c2cc(-c3cccc(Br)c3)[nH]n2)c1,18
2,Oc1ccccc1-c1cc(-c2ccco2)[nH]n1,34
3,COc1ccc(O)c(-c2cc(-c3ccccc3Cl)[nH]n2)c1,83
4,Cc1ccc(O)c(-c2cc(-c3cccc(F)c3)[nH]n2)c1,49
5,Cc1ccc(-c2cc(-c3ccccc3C)[nH]n2)c(O)c1,71
6,Cc1ccc(O)c(-c2cc(-c3ccccc3C)[nH]n2)c1,20
7,COc1ccc(-c2cc(-c3ccccc3O)[nH]n2)cc1,7
8,COc1ccc(O)c(-c2cc(-c3cccc(Br)c3)[nH]n2)c1,70
9,Cc1ccccc1-c1cc(-c2ccccc2O)[nH]n1,76
10,COc1ccc(O)c(-c2cc(-c3ccc(F)cc3)[nH]n2)c1,78
11,COc1ccc(-c2cc(-c3cc(OC)ccc3O)[nH]n2)cc1,96

# Biological target: T6, Prostaglandin G/H synthase 2 (Homo sapiens, UniProt P35354)
# T6 sequence (P35354 whole entry): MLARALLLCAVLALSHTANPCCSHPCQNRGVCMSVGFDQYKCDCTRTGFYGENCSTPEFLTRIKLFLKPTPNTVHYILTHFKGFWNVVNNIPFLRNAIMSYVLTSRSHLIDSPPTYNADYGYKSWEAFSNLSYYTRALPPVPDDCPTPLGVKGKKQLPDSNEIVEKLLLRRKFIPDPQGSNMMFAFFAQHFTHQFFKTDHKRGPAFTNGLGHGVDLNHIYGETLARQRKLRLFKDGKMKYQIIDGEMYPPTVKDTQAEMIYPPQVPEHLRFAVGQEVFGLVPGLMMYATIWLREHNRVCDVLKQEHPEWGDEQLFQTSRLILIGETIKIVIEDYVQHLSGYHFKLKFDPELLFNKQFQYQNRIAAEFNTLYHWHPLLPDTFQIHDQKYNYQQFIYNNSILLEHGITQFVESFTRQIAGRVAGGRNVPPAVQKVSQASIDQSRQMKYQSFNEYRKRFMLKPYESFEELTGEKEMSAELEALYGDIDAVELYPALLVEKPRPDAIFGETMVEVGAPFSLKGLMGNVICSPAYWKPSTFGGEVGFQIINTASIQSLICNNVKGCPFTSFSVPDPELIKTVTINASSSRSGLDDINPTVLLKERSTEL
# Experiment: Inhibition of human COX-2 by UV-visible spectrophotometric analysis
# Conditions: not given
row,Structure (SMILES),IC50 [µM]
1,Cc1ccc(O)c(-c2cc(-c3ccccc3C)[nH]n2)c1,> 100

# Biological target: T3, Polyunsaturated fatty acid lipoxygenase ALOX15 (Homo sapiens)
# Conditions: not given
# Remark: another data set of the same source
row,Structure (SMILES),Kiuc [µM]
1,Cc1ccc(O)c(-c2cc(-c3ccccc3C)[nH]n2)c1,6

# Biological target: T7, Polyunsaturated fatty acid lipoxygenase ALOX15 (Homo sapiens, UniProt P16050)
# T7 sequence (P16050 whole entry): T3 sequence (whole entry)
# Experiment: Inhibition of N-terminal His6-tagged human 12/15-LOX using arachidonic acid as substrate by UV-visible spectrophotometric analysis
# Conditions: not given
row,Structure (SMILES),IC50 [µM]
1,Cc1ccc(O)c(-c2cc(-c3cccc(Br)c3)[nH]n2)c1,9.1
2,c1ccc(-c2cc(-c3ccccc3)[nH]n2)cc1,> 50
3,Cc1ccccc1-c1cc(-c2ccccc2O)n[nH]1,7
4,COc1ccc(-c2cc(-c3ccc(C)cc3)[nH]n2)c(O)c1,> 50
5,Oc1ccc(Br)cc1-c1cc(-c2ccccc2)[nH]n1,> 50
6,Oc1ccccc1-c1cc(-c2ccco2)[nH]n1,7
7,Oc1ccc(Br)cc1-c1cc(-c2ccccc2Cl)[nH]n1,> 50
8,Cc1ccc(O)c(-c2cc(-c3cccc(F)c3)[nH]n2)c1,10
9,Cc1ccc(-c2cc(-c3ccccc3C)[nH]n2)c(O)c1,10
10,Cc1ccc(-c2cc(-c3ccc(C)cc3O)[nH]n2)cc1,> 50
11,Oc1ccccc1-c1cc[nH]n1,> 50
12,COc1ccc(C(=O)c2c[nH]nc2-c2cc(C)ccc2O)cc1,> 50
13,COc1ccc(O)c(-c2cc(-c3ccccc3Cl)n[nH]2)c1,6.6
14,Cc1ccc(O)c(-c2cc(-c3ccccc3C)[nH]n2)c1,3.4
15,Oc1ccccc1-c1cc(-c2ccccc2Cl)[nH]n1,4
16,COc1ccc(-c2cc(-c3ccccc3O)[nH]n2)cc1,10
17,COc1ccc(O)c(-c2cc(-c3cccc(Br)c3)[nH]n2)c1,7
18,Oc1ccc(Cl)cc1-c1cc(-c2ccccc2Cl)[nH]n1,> 50
19,Cc1ccc(O)c(-c2cc(C(=O)NCc3ccccc3)[nH]n2)c1,> 50
20,COc1ccc(O)c(-c2cc(-c3ccc(F)cc3)[nH]n2)c1,11
21,COc1ccc(-c2cc(-c3cc(OC)ccc3O)[nH]n2)cc1,6
